# Screening data from PubChem.
# 5HT1E ag: 5-HT1E (human) receptor agonism; CHO 5-HT1E Ga15 NFAT-bla reporter, FRET; 0% DMSO wells, 100% control agonist wells; activation, % at 6 µM; actives 0.69% (n = 65,000);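 active = activation above a set limit, the screen-wide mean activation plus 3 SD, cut at about 8.5% in these data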
# Target sequence (P28566 whole entry, looked up): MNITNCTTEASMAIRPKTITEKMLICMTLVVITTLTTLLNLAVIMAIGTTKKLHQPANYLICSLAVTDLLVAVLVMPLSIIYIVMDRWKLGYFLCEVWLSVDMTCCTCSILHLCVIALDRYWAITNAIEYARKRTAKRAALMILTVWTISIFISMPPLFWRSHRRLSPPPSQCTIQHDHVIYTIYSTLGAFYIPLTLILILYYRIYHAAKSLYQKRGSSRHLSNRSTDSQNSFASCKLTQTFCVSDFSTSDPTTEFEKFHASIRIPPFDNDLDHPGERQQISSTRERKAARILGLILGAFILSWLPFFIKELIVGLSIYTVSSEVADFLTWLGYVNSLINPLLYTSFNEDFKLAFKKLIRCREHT
# 5-HT1A blocker: 5-HT1a (human) receptor antagonism; CHO 5-HT1a Ga15 NFAT-bla reporter, antagonist mode; actives 0.68% (n = 62,000); P08908; inhibition, % at 10 µM;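 active = inhibition above the mean of all tested compounds plus 3 SD, cut at about 43% in these data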;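 also: receptor stimulated by 5-CT agonist at 100 nM near EC80; beta-lactamase reporter measured by ratiometric fluorescence of a cleavable substrate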
# S1P1 ag pot: activates or potentiates agonism at human S1P1 receptor | P21453 | S1P1 CRE-bla cells, forskolin, beta-lactamase FRET, potentiator mode; S1P1 agonist co-added at EC20, 2 nM; 100% = saturating reference agonist, 0% = basal | activation, % at 9.5 µM | actives 0.57% (n = 56,000);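 active = activation above a cutoff set at the mean activation of all tested compounds plus 3 SD, cut at about 54% in these data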;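 also: forskolin at 4 µM as EC80 and the EC20 agonist is SEW2871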
# S1P3 agonist: S1P3 (human) receptor agonism; Q99500; S1P3 NFAT-BLA reporter cells, FRET ratio; relative to 1 µM S1P, basal subtracted; actives 0.1% (n = 60,000); activation, % at 4.5 µM; AID 373;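 active = activation above the screen-wide mean plus 3 SD, cut at about 4.5% in these data, passing the limit was not always enough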
#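 material = human S1P3 NFAT-BLA reporter CHO cells | schedule = 4 h compound at 37 °C, 2 h substrate at RT | measured by = fluorescent BLA substrate, ex 405 nm, em 460/535 nm ratio | controls = 1 µM S1P reference | replication = primary once, confirmation triplicate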
# HTR1E antagonist: blocks the human 5-HT1E serotonin receptor; CHO 5-HT1E Ga15 NFAT-bla reporter, FRET, antagonist; inhibition, % at 6 µM; actives 0.99% (n = 65,000);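 active = inhibition above a set limit, the mean inhibition across every tested compound plus 3 SD, cut at about 29% in these data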;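 also: signal is the 460 over 535 nm emission ratio of beta-lactamase substrate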
# 5HT1a ag: agonists of human 5-HT1a serotonin receptor; P08908; CHO 5-HT1a Ga15 NFAT-bla reporter, FRET ratio; 0% basal, 100% maximal reference agonist; activation, % at 10 µM; actives 0.56% (n = 65,000); AID 567;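 active = activation above the screen-wide mean activation plus 3 SD, cut at about 19% in these data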
# A number is an active result; . = inactive; / = no result given. A selection: hits, their analogues and other compounds. The true share with any hit is near 3%.
SMILES,5HT1E ag,5-HT1A blocker,S1P1 ag pot,S1P3 agonist,HTR1E antagonist,5HT1a ag
Cc1ccc2nc(SCCC#N)nc(C)c2c1,.,.,.,.,.,.
COc1ccc(NC(=O)CSc2nnc(CNc3ccc(F)cc3)o2)c(OC)c1,.,.,.,.,.,.
COCCN1Cc2cccc(C(=O)NCc3ccc4c(c3)OCO4)c2C1=O,.,.,.,.,.,238
CCCn1c(SCc2nc(-c3cccs3)no2)nnc1-c1ccncc1,.,.,/,.,.,.
O=C1CN(C(=O)OCc2ccccc2)c2ccccc2N1,.,.,/,/,48,.
O=C(O)CCCNS(=O)(=O)c1ccc(Br)s1,.,.,/,.,.,.
O=C(N1CCN(c2ccccn2)CC1)N1c2ccccc2Sc2ccccc21,.,48,.,.,37,.
CCOC(=O)C1CCCN(C(=O)c2cc3nc(-c4cccc(OC)c4)cc(C(F)(F)F)n3n2)C1 (centres undefined),.,.,/,.,35.1,.
Cc1nnc(NC(=O)c2cc3n(n2)C(C(F)(F)F)CC(C2CC2)N3)s1 (centres undefined),.,.,.,.,.,.
CCc1ccc(-c2nc(CN3CCCC(C(=O)NCCc4ccc(OC)c(OC)c4)C3)c(C)o2)cc1 (centres undefined),.,.,.,.,.,37.5
Brc1ccc2[nH]c3nc(SCCN4CCOCC4)nnc3c2c1,.,.,.,.,36,.
COc1ccc(CCNC(=O)C2CCCN(Cc3nc(-c4ccccc4C)oc3C)C2)cc1OC (centres undefined),.,.,.,.,.,33.1
CSc1nc2[nH]c3c(c2c2nnnn12)CCCC3,.,/,.,.,36,.
COc1ccc(N2CCN(c3nc(NCCc4ccc(OC)c(OC)c4)nc(OC)n3)CC2)cc1,.,46,.,.,.,.
CS(=O)(=O)N(CC(=O)N1CCCCCC1)c1ccc2c(c1)OCCO2,.,.,.,.,.,.
O=C(Nc1cccc(Cl)c1)N1CCN(c2ncccn2)CC1,.,.,.,.,.,.
COC(=O)c1cc(CC(=O)c2ccc(O)cc2O)c(C)o1,.,.,.,.,.,284
CCn1ncc(C2=NOC(C(=O)NCc3ccc(Cl)cc3)C2)c1C (centres undefined),.,.,.,.,58,.
O=C(CSc1nnc(Cn2nnc3ccccc32)o1)N(Cc1ccc(F)cc1)c1ccccc1,.,.,68,.,.,.
CCOC(=O)CSC(C)C(=O)Nc1nnc(C(C)C)s1 (centres undefined),.,.,.,.,.,.
O=C(c1ccco1)c1cn(CC(=O)N2CCCc3ccccc32)c2ccccc12,.,.,.,.,.,.
CCCNC(=O)c1ccccc1NS(=O)(=O)c1ccc2c(c1)OCCO2,.,.,.,.,.,.
CCOC(=O)c1[nH]c2ccc(OC)cc2c1NC(=O)CN1CCN(c2ccccn2)CC1,.,/,.,.,.,29
OCCN(CCO)c1ncnc2c1sc1nc(N3CCOCC3)c3c(c12)CCCC3,.,/,.,.,31,.
C[N+]1=C2CCCCCN2C(O)(c2ccccc2)C1 (centres undefined),51.0,.,.,.,.,20.0
SMILES,5HT1E ag,5-HT1A blocker,S1P1 ag pot,S1P3 agonist,HTR1E antagonist,5HT1a ag
Nn1cc(-c2ccccc2)nc1SCC(=O)N1CCN(S(=O)(=O)c2ccc(Cl)cc2)CC1,.,.,.,.,.,.
CCn1c2ccccc2c2nc3cc(S(=O)(=O)N4CCOCC4)ccc3nc21,.,.,.,.,50,.
CCc1nc(C)c(C#N)c2cc(OC)c(OC)cc12,.,.,.,.,43.7,.
CC(C1CC1)N(C(=O)NC1CCS(=O)(=O)C1)c1ccccc1 (centres undefined),.,.,.,.,.,.
COc1ccc(CC(=O)Nc2ccc(-c3noc(-c4cccc(OC)c4)n3)cc2)cc1,.,.,.,.,.,.
Cc1cc(NC(=O)CCCS(=O)(=O)c2nc(-c3cccs3)cc(C(F)(F)F)n2)no1,.,98,.,.,30,.
COC(=O)C(NC(=O)c1ccco1)(Nc1ccc(Br)cn1)C(F)(F)F (centres undefined),.,/,.,.,.,.
O=C(CSc1nnc(COc2ccc3c(c2)CCCC3)o1)Nc1ccc(F)cc1,9.3,.,.,.,.,.
COC(=O)c1sc2ccccc2c1N,.,.,.,.,.,.
COc1cc(OC)nc(NC2OC(=O)c3ccccc32)n1 (centres undefined),.,.,.,.,.,.
Cc1sc2nc(C3CC3)nc(N3CCN(S(=O)(=O)c4ccc(F)cc4)CC3)c2c1C,.,.,.,.,.,.
CC(C)n1c(=N)c(C(=O)NCCc2ccccc2)cc2c(=O)n3ccccc3nc21,13,.,.,6.3,.,52
COc1ccccc1N1CCN(CC(O)COc2cccc3ccccc23)CC1 (centres undefined),.,/,.,.,.,.
CCOc1cc(S(=O)(=O)NC2CCCC2)ccc1Cl,15.1,.,/,.,.,.
N=c1n(Cc2ccccc2)c2ccccc2n1CC(O)c1ccco1 (centres undefined),.,.,.,.,.,.
N#CCSc1nc2cc(C(=O)N3CCCC3)ccc2c(=O)n1Cc1ccccc1,.,.,.,.,.,.
Nc1cc(C(=O)O)ccc1Nc1ccc(F)c(F)c1,33,.,.,.,.,.
O=C(CN1C(=O)CC(c2ccccc2)=Nc2ccccc21)NCc1ccco1,.,.,.,.,31,.
Cc1ccc(S(=O)(=O)N2CCN(C(=O)CN3CCOCC3)C2c2ccccc2)cc1 (centres undefined),.,.,.,.,.,.
COCCOC(=O)C1=C(C)N=C2SCCC(=O)N2C1c1ccc(OC(=O)c2ccco2)cc1 (centres undefined),.,.,/,/,.,.
COc1cccc(C(=O)N2CCN(Cc3ccco3)CC2)c1OC,.,.,.,.,.,.
C1CCC(c2nn3c(-c4n[nH]c5c4CCC5)nnc3s2)CC1,.,.,.,.,.,.
CCc1cc2c(=O)c(-c3nc4ccccc4n3C)c(COCC(=O)O)oc2cc1O,.,.,.,.,.,.
O=C1CCCC(O)=C1C=Nc1ccc(O)cc1,.,43.4,.,.,.,.
CC1CN(c2nnnn2-c2ccccc2)CC(C)O1 (centres undefined),54,.,.,.,.,.
